Results as given in ChEMBL document CHEMBL4145471, “New 1,5 and 2,5-disubstituted tetrazoles-dependent activity towards surface barrier of Candida albicans” (Eur J Med Chem, 2018).
Calls of active or inactive are those of the source. No cut-off for these calls is given here.

How the values were obtained:
[1] = system: Candida albicans; test: Antifungal activity against Candida albicans ATCC 90028 assessed as reduction in cell adherence to human Caco2 cells at 16 ug/ml preincubated for 2 hrs followed by compound washout and resuspended in RPMI medium measured after 18 hrs by colony counting assay relative to control; type: functional; design: scale not given: the % may be the effect or the level left
Method in brief: (§1)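 Yeasts grown 18 h in YEPD at 30°C, then exposed at 10^4/mL to compound in RPMI for 2 h at 35°C with shaking. Washed twice in PBS, resuspended in RPMI and added to Caco-2 monolayers (18 h culture in EMEM/10% FCS) for 2 h at 37°C, 5% CO2. Non-adherent cells rinsed off, Caco-2 lysed with water, and adherent yeasts counted as colonies on Sabouraud agar after 18 h at 30°C. Expressed as % of cells added versus untreated; three experiments.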

[2] = system: Candida albicans; test: Synergistic antifungal activity against Candida albicans ATCC 90028 at 80 ug/ml after 48 hrs in presence of fluconazol by checkerboard assay; type: functional
[3] = system: Candida albicans; test: Synergistic antifungal activity against Candida albicans ATCC 90028 at 1.25 ug/ml after 48 hrs in presence of 2.5 ug/ml fluconazol by checkerboard assay relative to control; type: functional
Method in brief: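 Checkerboard microdilution (M27-A3) on C. albicans ATCC 90028 in RPMI 1640: fluconazole (80-1.25 µg/mL) crossed with tetrazole (80-1.25 µg/mL final), incubated at 35°C for 48 h. Growth by OD405 at 18 and 48 h, endpoint taken as 100% inhibition. FIC index = sum of the two agents' FICs; <1 synergism, >1 antagonism.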

[4] = system: Candida albicans; test: Antifungal activity against Candida albicans ATCC 90028 assessed as total FIC index at 80 ug/ml in presence of fluconazol after 48 hrs by checkerboard-based XTT assay; type: functional
Method in brief: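 Checkerboard against strain ATCC 90028, inoculum per M27-A3: fluconazole 80-1.25 µg/mL on one axis, tetrazole 80-1.25 µg/mL on the other. Plates at 35°C for 48 h, then XTT metabolic reduction read at 475 nm (660 nm reference). Activity is the drop in mean absorbance against untreated growth control. FICs and their summed FIC index are taken at 50% reduction in metabolic activity.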

[5] = system: Candida albicans; test: Antifungal activity against Candida albicans ATCC 90028 at 0.0313 ug/ml after 18 hrs relative to control; type: functional
[6] = system: Candida albicans; test: Antifungal activity against Candida albicans ATCC 90028 assessed as metabolic activity at 40 ug/ml after 48 hrs in presence of 10 ug/ml fluconazol by XTT assay relative to control
[7] = system: Candida albicans; test: Induction of early apoptosis in Candida albicans ATCC 90028 biofilms assessed as chromatin condensation at 0.03 ug/ml after 18 hrs by propidium iodide/acridine orange staining based confocal laser scanning microscopic analysis; type: functional, organism-based
Method in brief: (§2)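 Caco-2-free model: the TR146 epithelial layer, 21 days post-seeding on filter inserts, was inoculated with 1.0–1.2×10^5/mL log-phase ATCC 90028 yeast. Biofilms were treated at 256, 16 or 0.0313 µg/mL for 18–48 h at 37°C in 5% CO2 and washed with PBS. Unfixed cells were stained with propidium iodide (5 µg/mL) and acridine orange, then imaged by confocal laser scanning microscopy.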

[8] = system: Candida albicans; test: Antifungal activity against Candida albicans ATCC 90028 after 72 hrs in presence of ergosterol by M27-A3 microdilution method; type: functional; conditions: ATCC 90028, 72 h
Method in brief: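 Ergosterol-modified M27-A3 assay. Compounds at 512-1 µg/mL serially diluted in RPMI; the 10^3 CFU/mL inoculum is made in RPMI with ergosterol (dissolved in 10% DMSO/1% Tween 80, heated), giving 400 µg/mL ergosterol in the wells. Itraconazole and amphotericin B serve as controls. Plates at 35°C, read after 72 h. MIC is the lowest concentration without visible growth; triplicate on three days, geometric means.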

[9] = Toxicity in Galleria mellonella larvae assessed as survival at 16 ug/ml after 96 hrs relative to control; type: organism-based; conditions: in vivo
Method in brief: (§3)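 Uninfected larvae, groups of 10, injected with compound in RPMI at 256, 16 or 0.0313 µg/mL; PBS-injected larvae as controls. Kept at 37°C in darkness up to 96 h, monitored daily; death is no response to physical stimuli. Mobility, cocoon formation, melanization and survival scored as health index. Three independent experiments, samples in duplicate; Wilcoxon signed-rank test vs control.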

[10] = system: Candida albicans; test: Induction of apoptosis in Candida albicans ATCC 90028 protoplast assessed as early apoptotic cells at 16 ug/ml after 18 hrs Annexin V-FITC/propidium iodide staining based flow cytometry ( Rvb = 0.13 +/- 0.06%); type: functional
[11] = system: Candida albicans; test: Induction of apoptosis in Candida albicans ATCC 90028 protoplast assessed as viable cells at 16 ug/ml after 18 hrs Annexin V-FITC/propidium iodide staining based flow cytometry ( Rvb = 59.19 +/- 11%); type: functional
[12] = Toxicity in Galleria mellonella larvae assessed as survival at 256 ug/ml after 96 hrs relative to control; type: organism-based; conditions: in vivo; method in brief: as §3
[13] = system: Candida albicans; test: Induction of apoptosis in Candida albicans ATCC 90028 biofilms assessed as detection of DNA ladder at 256 ug/ml after 10 mins by […]; type: functional, organism-based
[14] = system: Candida albicans; test: Induction of necrosis in Candida albicans ATCC 90028 biofilms at 256 ug/ml after 18 hrs by propidium iodide/acridine orange staining based confocal laser scanning microscopic analysis; type: functional, organism-based; method in brief: as §2
[15] = system: Candida albicans; test: Antifungal activity against Candida albicans ATCC 90028 assessed as growth inhibition at 100 ug/ml after 7 days in presence of sorbitol by M27-A3 microdilution method; type: functional, organism-based
Method in brief: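 Osmotic protection variant of M27-A3. Tetrazoles serially diluted (1.04-400 µg/mL) in Sabouraud dextrose broth; inoculum 1.7×10^3 CFU/mL in SDB with sorbitol at 0.8 M final. Plates at 35°C, read visually and at OD405 after 2 and 7 days; triplicate.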

[16] = system: Candida albicans; test: Antifungal activity against Candida albicans ATCC 90028 assessed as reduction in cell adherence to human Caco2 cells at 0.0313 ug/ml preincubated for 2 hrs followed by compound washout and resuspended in RPMI medium measured after 18 hrs by colony counting assay relative to control; type: functional; design: scale not given: the % may be the effect or the level left; method in brief: as §1
[17] = system: Candida albicans; test: Induction of necrosis in Candida albicans ATCC 90028 protoplast at 16 ug/ml after 18 hrs Annexin V-FITC/propidium iodide staining based flow cytometry (reference value: 40.48 +/- 16.81%); type: functional
[18] = Toxicity in Galleria mellonella larvae assessed as survival at 0.0313 ug/ml after 96 hrs relative to control; type: organism-based; conditions: in vivo; method in brief: as §3
[19] = system: Candida albicans; test: Induction of apoptosis in Candida albicans ATCC 90028 protoplast assessed as late apoptotic cells at 16 ug/ml after 18 hrs Annexin V-FITC/propidium iodide staining based flow cytometry ( Rvb = 0.20 +/- 0.28%); type: functional

Structure (SMILES) | Activity [1] | fractional inhibitory concentration index (FICI) [2] | growth inhibition (GI) [3] | fractional inhibitory concentration index (FICI) [4] | Activity [5] | Metabolic activity [6] | Activity [7] | MIC [8] | survival at 96 h [9] | Activity [10] | Activity [11] | survival at 96 h [12] | Activity [13] | Activity [14] | growth inhibition (GI) [15] | Activity [16] | Activity [17] | survival at 96 h [18] | Activity [19]
Cc1ccc(-c2nnn(CCCN3CCOCC3)n2)cc1 | 14.18% | >1 | 99.23% | >6.25 | 99.87% | 28.26% | – | – | – | – | – | – | – | – | – | – | – | – | –
CCOC(=O)CCn1nnc(-c2ccccc2)n1 | 65.41% | – | – | – | 99.34% | 56.45% | Active | 64 µg/mL | 100% | 0.1% | 1.67% | 100% | inactive | Active | Active | 63.41% | 97.03% | 100% | 1.2%
ClCCCn1nnnc1-c1ccccc1Cl | – | – | 99.64% | >10 | 99.51% | 70.86% | – | – | 100% | 8% | 1.85% | 100% | – | – | inactive | – | 89.92% | 100% | 0.23%
